Calls of active or inactive are those of the source. The calls are words filed in the database; no cut-off is given here.

The species entered for experiment [1] is Rattus norvegicus. In words: In vitro inhibition of palmitate oxidation; Inactive. It is filed as functional. Summed up: (§1)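 In vitro assay in rat hemidiaphragm muscle, using [1-¹⁴C]palmitic acid as the labeled substrate. Read-out was inhibition of oxidation of the labeled palmitate.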
In experiment [2] the test system is Rattus norvegicus. In words: Minimum effective concentration by rat glucose tolerance test (po); Inactive. It is filed as functional, organism-based.
For experiment [3], the species on record is Rattus norvegicus. In words: Compound was tested in vitro for inhibition of palmitate oxidation; Inactive. It is filed as functional. Summed up:
as §1

The test system of experiment [4] is Rattus norvegicus. Description: Maximum lowering of blood glucose when 100 mg/kg of the drug administered orally was reported by rat glucose tolerance test; Inactive. In kind it is functional, organism-based. On the set-up: dose 100 mg/kg.
In experiment [5] the test system is Rattus norvegicus. In words: Minimum effective concentration by rat glucose tolerance test (po). The settings on record: read-out: MED. In kind it is functional.
Experiment [6] concerns Rattus norvegicus. In words: Maximum lowering of blood glucose when 100 mg/kg of the drug administered orally was reported by rat glucose tolerance test. It is filed as functional. The settings on record: route oral.
The species named for experiment [7] is Rattus norvegicus. Description: In vitro inhibition of palmitate oxidation. In kind it is functional. In outline:
as §1

For experiment [8], the species on record is Rattus norvegicus. In words: Compound was tested in vitro for inhibition of palmitate oxidation. In kind it is functional. The settings on record: for minimal effective concentration: Rattus norvegicus, read-out: MEC. In outline:
as §1

Experiment [9] concerns Rattus norvegicus. Description: Maximum lowering of blood glucose when 25 mg/kg of the drug administered orally was reported by rat glucose tolerance test. It is filed as functional. The settings on record: route oral.
In experiment [10] the test system is Rattus norvegicus. Description: Maximum lowering of blood glucose when 60 mg/kg of the drug administered orally was reported by rat glucose tolerance test. It is filed as functional. The settings on record: route oral.
Experiment [11] deals with Rattus norvegicus. Description: Maximum lowering of blood glucose when 50 mg/kg of the drug administered orally was reported by rat glucose tolerance test. The settings on record: route oral. In kind it is functional.
In experiment [12] the test system is Rattus norvegicus. In words: Maximum lowering of blood glucose when 75 mg/kg of the drug administered orally was reported by rat glucose tolerance test. In kind it is functional. The settings on record: route oral.

For the molecule `CCCCCCCCCCCCCCC1(CC(C(=O)OC)C(=O)OC)CO1` (configuration not stated), in the experiment listed under Rattus norvegicus [1], the IC50 entry was “Not Active”. Also, the MED result with Rattus norvegicus [2] is “inactive”. In addition, the MEC result in the experiment filed under Rattus norvegicus [3] was “inactive”. Further, the Max lowering entry in the experiment on Rattus norvegicus [4] was “inactive”.
Regarding `CCCCCCCCCCC1(C(=O)OCC)OC1(C)C` (configuration not stated), the IC50 entry in the experiment listed under Rattus norvegicus [1] was “Not Active”. For the same molecule, in the experiment with Rattus norvegicus [2], the MED result was “inactive”. The MEC entry in the experiment filed under Rattus norvegicus [3] was “inactive”. Further, the Max lowering entry with Rattus norvegicus [4] is “inactive”.
Consider `CCCCCCCCCCCCCCCCCCC1(C(=O)OC)CO1` (configuration not stated), for which, in the experiment on Rattus norvegicus [5], the minimal effective dose worked out at 10 mg/kg. For the same molecule, in the experiment filed under Rattus norvegicus [3], the MEC result is “inactive”. Moreover, the Max lowering in the experiment with Rattus norvegicus [6] turned out to be 25%.
In turn, `CCCCCCCCCCCCCCC1(C(=O)OCC(O)CO)CO1` (configuration not stated) came in with an IC50 in the experiment filed under Rattus norvegicus [7] (Rattus norvegicus) of 16 µM. Besides, the minimal effective dose in the experiment on Rattus norvegicus [5] was found to be 5 mg/kg. Also, the minimal effective concentration in the experiment listed under Rattus norvegicus [8] was 10 µM. This molecule also gave a Max lowering with Rattus norvegicus [9] of 31%.
With `CCCCCCCCCCCCCCC1(C(N)=O)CO1` (configuration not stated), in the experiment filed under Rattus norvegicus [1], the IC50 entry is “Not Active”. The minimal effective dose in the experiment with Rattus norvegicus [5] was 10 mg/kg. Further, the MEC entry in the experiment filed under Rattus norvegicus [3] was “inactive”. Also, in the experiment on Rattus norvegicus [6], the Max lowering is 44%.
On to `CCCCCCCCCCCCCCC1(C(=O)[O-])CO1.[Na+]` (configuration not stated), for which the IC50 in the experiment filed under Rattus norvegicus [7] is 1 µM. For the same molecule, the minimal effective dose in the experiment on Rattus norvegicus [5] was determined as 2.5 mg/kg. This molecule also displayed an MEC in the experiment filed under Rattus norvegicus [8] of 0.2 µM. This molecule also yielded a Max lowering with Rattus norvegicus [10] of 38%.
As to `CCCCCCCCCCCCCCC1(CCC(=O)OC)CO1` (configuration not stated), the IC50 result in the experiment filed under Rattus norvegicus [1] was “Not Active”. For the same molecule, in the experiment on Rattus norvegicus [2], the MED entry is “inactive”. Besides, in the experiment listed under Rattus norvegicus [3], the MEC entry is “inactive”. For the same molecule, the Max lowering entry with Rattus norvegicus [4] was “inactive”.
In the experiment filed under Rattus norvegicus [7] (Rattus norvegicus), `CCCCCCCCCCCCCCC1(C(=O)OCCCC)CO1` (configuration not stated) yielded an IC50 of 47 µM. Moreover, in the experiment on Rattus norvegicus [5], the minimal effective dose came to 1.5 mg/kg. For the same molecule, in the experiment filed under Rattus norvegicus [8], the minimal effective concentration amounted to 10 µM. This molecule also returned a Max lowering in the experiment on Rattus norvegicus [6] of 40%.
For `CCCCCCCCCCCC1(C(=O)OC)CO1` (configuration not stated), in that order: 7 µM, 10 mg/kg, 2.5 µM and 38%.
As to `CCCCCCCCCCC1(C(=O)OC)CO1` (configuration not stated), the concentration for half-maximal inhibition (IC50) in the experiment listed under Rattus norvegicus [7] (Rattus norvegicus) was 5 µM. Besides, the minimal effective dose in the experiment with Rattus norvegicus [5] was 10 mg/kg. Moreover, in the experiment filed under Rattus norvegicus [8], the minimal effective concentration is 0.5 µM. This molecule also returned a Max lowering in the experiment on Rattus norvegicus [11] of 32%.
For the molecule `COC(=O)C1(CCCCCCCCCCc2ccccc2)CO1` (configuration not stated), in the experiment on Rattus norvegicus [5], the minimal effective dose came to 10 mg/kg. In the experiment with Rattus norvegicus [9], the Max lowering was 36%.
Regarding `CCCCCCCCCCCCC1(C(=O)OC)CO1` (configuration not stated), the IC50 in the experiment filed under Rattus norvegicus [7] (Rattus norvegicus) is 15 µM. Besides, the minimal effective dose with Rattus norvegicus [5] was found to be 5 mg/kg. In addition, in the experiment listed under Rattus norvegicus [8], the minimal effective concentration was found to be 1 µM. Besides, the Max lowering with Rattus norvegicus [6] is 32%.
Consider `CCCCCCCCCCCCCCC1(C(=O)NCCO)CO1` (configuration not stated), for which the IC50 entry in the experiment filed under Rattus norvegicus [1] is given as “Not Active”. Besides, in the experiment with Rattus norvegicus [5], the minimal effective dose was determined as 100 mg/kg. Moreover, the MEC entry in the experiment filed under Rattus norvegicus [3] was “inactive”. The molecule further had a Max lowering in the experiment with Rattus norvegicus [6] of 33%.
As to `CCCCCCC1(C(=O)OC)CO1` (configuration not stated), in the experiment listed under Rattus norvegicus [7] (Rattus norvegicus), the IC50 came out at 102 µM. Besides, the minimal effective dose with Rattus norvegicus [5] came to 10 mg/kg. Moreover, the minimal effective concentration in the experiment filed under Rattus norvegicus [8] turned out to be 20 µM. In the experiment on Rattus norvegicus [6], this molecule yielded a Max lowering of 30%.
With `CCCCCCCCCCCCCCC1(C(=O)N(C)C)CO1` (configuration not stated), the IC50 result in the experiment filed under Rattus norvegicus [1] is “Not Active”. The minimal effective dose in the experiment on Rattus norvegicus [5] is 25 mg/kg. In the experiment listed under Rattus norvegicus [3], the MEC result is “inactive”. The Max lowering with Rattus norvegicus [6] was found to be 19%.
In turn, `CCCCCCCCCCCCCCC1(C(=O)OC)CO1` (configuration not stated) [METHYL PALMOXIRATE] showed an IC50 in the experiment listed under Rattus norvegicus [7] (Rattus norvegicus) of 2 µM. The minimal effective dose in the experiment on Rattus norvegicus [5] is 4 mg/kg. For the same molecule, the minimal effective concentration in the experiment filed under Rattus norvegicus [8] came out at 0.1 µM. The same molecule showed a Max lowering in the experiment with Rattus norvegicus [12] of 45%.
Regarding `COC(=O)C1(C)CO1` (configuration not stated), in the experiment listed under Rattus norvegicus [1], the IC50 result is reported as “Not Active”. Besides, in the experiment on Rattus norvegicus [2], the MED result is “inactive”. Moreover, the MEC entry in the experiment filed under Rattus norvegicus [3] is “inactive”. Also, the Max lowering entry with Rattus norvegicus [4] is “inactive”.
As for `CCCCCCCCCCCCCCC1(C(=O)OC)OC1(C)C` (configuration not stated), the IC50 entry in the experiment filed under Rattus norvegicus [1] is listed as “Not Active”. For the same molecule, the MED result with Rattus norvegicus [2] was “inactive”. Further, the MEC entry in the experiment filed under Rattus norvegicus [3] is “inactive”. Further, the Max lowering entry in the experiment on Rattus norvegicus [4] is “inactive”.
As for `CCCCCCCCCCCCCCCCCCCCCCC1(C(=O)OC)CO1` (configuration not stated), in the experiment listed under Rattus norvegicus [1], the IC50 result was “Not Active”. The minimal effective dose in the experiment with Rattus norvegicus [5] was determined as 10 mg/kg. For the same molecule, the MEC result in the experiment filed under Rattus norvegicus [3] is “inactive”. The Max lowering in the experiment on Rattus norvegicus [6] is reported as 17%.
Regarding `CCCCCCCCCCCCCCC1(C(=O)O)CO1` (configuration not stated) [PALMOXIRATE], the minimal effective dose with Rattus norvegicus [5] came to 5 mg/kg. Also, in the experiment listed under Rattus norvegicus [8], the minimal effective concentration was 0.1 µM. In the experiment with Rattus norvegicus [6], this molecule registered a Max lowering of 53%.
On to `CCCCCCCCCCCCCCC1(C(=O)OC)OC1C` (configuration not stated), for which the IC50 result in the experiment filed under Rattus norvegicus [1] was “Not Active”. Besides, in the experiment with Rattus norvegicus [2], the MED result was “inactive”. For the same molecule, in the experiment listed under Rattus norvegicus [3], the MEC entry was “inactive”. In addition, the Max lowering entry in the experiment on Rattus norvegicus [4] was “inactive”.
`CCCCCCCCCCCCCCCCC1(C(=O)OC)CO1` (configuration not stated) registered an IC50 in the experiment filed under Rattus norvegicus [7] (Rattus norvegicus) of 100 µM. In the experiment with Rattus norvegicus [5], the minimal effective dose amounted to 25 mg/kg. Further, the minimal effective concentration in the experiment filed under Rattus norvegicus [8] is 10 µM. In the experiment on Rattus norvegicus [6], this molecule yielded a Max lowering of 16%.
Take `CCCCCCCCCCCCCC1(C(=O)OC)CO1` (configuration not stated): in the experiment filed under Rattus norvegicus [7] (Rattus norvegicus), the IC50 worked out at 13 µM. The minimal effective dose in the experiment on Rattus norvegicus [5] is 5 mg/kg. For the same molecule, the minimal effective concentration in the experiment filed under Rattus norvegicus [8] was 1 µM. In the experiment on Rattus norvegicus [6], this molecule had a Max lowering of 37%.
In the case of `CCCCCCCCCCCCCCC1(CO)CO1` (configuration not stated), the IC50 entry in the experiment filed under Rattus norvegicus [1] is “Not Active”. Besides, the MED result in the experiment with Rattus norvegicus [2] was “inactive”. Besides, the MEC entry in the experiment listed under Rattus norvegicus [3] is “inactive”. The Max lowering result in the experiment with Rattus norvegicus [4] is “inactive”.

The values are drawn from ChEMBL document CHEMBL1123263, “Alkylglycidic acids: potential new hypoglycemic agents” (J Med Chem, 1986).
